pKi: −log10 of the molar value.
Legend:
[1] = Inhibition of Pseudomonas aeruginosa PA0321 using Boc-Lys(trifluoroacetyl)-AMC as substrate preincubated for 30 mins followed by substrate addition measured after 60 mins by trypsin-based fluorescence assay
[2] = Inhibition of Pseudomonas aeruginosa PA1409 using Boc-Lys(trifluoroacetyl)-AMC as substrate preincubated for 30 mins followed by substrate addition measured after 60 mins by trypsin-based fluorescence assay
[3] = Inhibition of Pseudomonas aeruginosa PA3774 using Boc-Lys(trifluoroacetyl)-AMC as substrate preincubated for 30 mins followed by substrate addition measured after 60 mins by trypsin-based fluorescence assay
Histone deacetylase 4 = Histone deacetylase 4 (Homo sapiens, UniProt P56524); experiment: Inhibition of human HDAC4 using Boc-Lys(trifluoroacetyl)-AMC as substrate preincubated for 30 mins followed by substrate addition measured after 60 mins by trypsin-based fluorescence assay
Histone deacetylase 5 = Histone deacetylase 5 (Homo sapiens, UniProt Q9UQL6); experiment: Inhibition of human HDAC5 using Boc-Lys(trifluoroacetyl)-AMC as substrate preincubated for 30 mins followed by substrate addition measured after 60 mins by trypsin-based fluorescence assay
[4] = Inhibition of Bordetella HDAH using Boc-Lys(trifluoroacetyl)-AMC as substrate preincubated for 30 mins followed by substrate addition measured after 60 mins by trypsin-based fluorescence assay
Outline: (§1)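 Bacterial HDAH activity was measured by a fluorogenic assay in which the deacetylated substrate is converted to fluorescent dye by trypsin. Ki was calculated via Cheng-Prusoff from IC50 values, which were fitted to dose-response curves spanning 10 ligand concentrations.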

[5] = Inhibition of Alcaligenes HDAH using Boc-Lys(trifluoroacetyl)-AMC as substrate preincubated for 30 mins followed by substrate addition measured after 60 mins by trypsin-based fluorescence assay; outline: as §1

Histone deacetylase 4, sequence (P56524 whole entry): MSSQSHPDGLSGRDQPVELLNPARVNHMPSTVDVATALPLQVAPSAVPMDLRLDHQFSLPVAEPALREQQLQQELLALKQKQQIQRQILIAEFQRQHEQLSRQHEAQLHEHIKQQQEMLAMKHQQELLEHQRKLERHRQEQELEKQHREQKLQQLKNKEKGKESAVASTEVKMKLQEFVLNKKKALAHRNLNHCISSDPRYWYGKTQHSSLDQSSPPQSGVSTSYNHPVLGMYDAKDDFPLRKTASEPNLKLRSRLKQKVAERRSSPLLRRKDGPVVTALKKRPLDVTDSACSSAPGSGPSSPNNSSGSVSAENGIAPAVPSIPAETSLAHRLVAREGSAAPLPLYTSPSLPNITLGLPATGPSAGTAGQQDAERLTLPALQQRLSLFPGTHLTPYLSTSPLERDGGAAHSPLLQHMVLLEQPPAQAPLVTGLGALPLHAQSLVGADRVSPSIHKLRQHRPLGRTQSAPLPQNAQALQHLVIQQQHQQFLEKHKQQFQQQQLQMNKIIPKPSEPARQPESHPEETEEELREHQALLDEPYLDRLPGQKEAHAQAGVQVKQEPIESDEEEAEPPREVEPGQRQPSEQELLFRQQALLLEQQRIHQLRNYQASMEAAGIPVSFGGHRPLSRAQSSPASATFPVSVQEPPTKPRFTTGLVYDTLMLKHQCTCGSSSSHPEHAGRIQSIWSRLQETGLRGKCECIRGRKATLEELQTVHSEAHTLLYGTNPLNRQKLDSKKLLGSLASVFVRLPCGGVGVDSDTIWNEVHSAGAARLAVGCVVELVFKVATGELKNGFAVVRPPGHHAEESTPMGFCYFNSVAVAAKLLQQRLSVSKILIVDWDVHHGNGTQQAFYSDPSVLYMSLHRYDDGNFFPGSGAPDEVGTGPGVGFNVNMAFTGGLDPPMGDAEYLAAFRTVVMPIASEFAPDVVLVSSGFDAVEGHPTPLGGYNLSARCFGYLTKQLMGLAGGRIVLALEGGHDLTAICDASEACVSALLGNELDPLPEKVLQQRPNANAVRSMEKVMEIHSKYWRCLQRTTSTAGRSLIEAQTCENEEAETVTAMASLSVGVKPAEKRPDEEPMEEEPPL
Histone deacetylase 5, sequence (Q9UQL6 whole entry): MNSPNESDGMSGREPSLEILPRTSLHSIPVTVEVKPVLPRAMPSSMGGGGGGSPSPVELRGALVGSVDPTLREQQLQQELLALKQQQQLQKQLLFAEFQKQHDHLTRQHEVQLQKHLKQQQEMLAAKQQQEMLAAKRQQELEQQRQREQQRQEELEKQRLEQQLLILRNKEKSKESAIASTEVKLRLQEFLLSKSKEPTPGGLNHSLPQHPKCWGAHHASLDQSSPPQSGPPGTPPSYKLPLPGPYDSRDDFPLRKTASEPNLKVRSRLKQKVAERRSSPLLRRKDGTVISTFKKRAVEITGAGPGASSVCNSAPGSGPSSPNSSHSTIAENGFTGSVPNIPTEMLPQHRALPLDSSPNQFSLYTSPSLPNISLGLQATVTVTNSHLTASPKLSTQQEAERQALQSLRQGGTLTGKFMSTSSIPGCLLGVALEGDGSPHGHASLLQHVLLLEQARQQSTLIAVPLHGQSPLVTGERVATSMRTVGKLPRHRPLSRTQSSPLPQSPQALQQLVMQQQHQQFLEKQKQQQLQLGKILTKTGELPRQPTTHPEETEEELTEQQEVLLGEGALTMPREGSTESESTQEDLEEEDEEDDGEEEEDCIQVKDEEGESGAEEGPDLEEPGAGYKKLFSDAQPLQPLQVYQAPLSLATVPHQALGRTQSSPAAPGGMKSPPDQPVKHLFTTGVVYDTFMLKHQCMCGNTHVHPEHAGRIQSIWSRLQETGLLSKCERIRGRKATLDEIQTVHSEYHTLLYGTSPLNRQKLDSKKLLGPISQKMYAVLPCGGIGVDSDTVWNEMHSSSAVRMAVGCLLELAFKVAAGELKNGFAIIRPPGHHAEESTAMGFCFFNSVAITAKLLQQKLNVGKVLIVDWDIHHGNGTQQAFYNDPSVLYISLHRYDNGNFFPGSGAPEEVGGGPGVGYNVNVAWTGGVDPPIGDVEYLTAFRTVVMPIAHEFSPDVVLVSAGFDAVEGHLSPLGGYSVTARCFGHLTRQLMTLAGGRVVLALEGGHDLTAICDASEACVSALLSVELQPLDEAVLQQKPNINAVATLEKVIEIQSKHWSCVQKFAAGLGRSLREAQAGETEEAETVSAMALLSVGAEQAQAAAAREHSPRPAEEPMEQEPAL

| Structure (SMILES) | pKi [1] | pKi [2] | pKi [3] | pKi (Histone deacetylase 4) | pKi (Histone deacetylase 5) | pKi [4] | pKi [5] |
| --- | --- | --- | --- | --- | --- | --- | --- |
| O=C(NO)C(F)(F)C(F)(F)C(F)(F)C(F)(F)C(F)(F)C(F)(F)C(=O)Nc1ccc(-c2ccccc2)cc1 | 5.82 | 5.51 | 7.34 | < 4.30 | < 4.30 | – | – |
| O=C(NO)C(F)(F)C(F)(F)C(F)(F)C(F)(F)C(F)(F)C(F)(F)C(=O)Nc1ccccc1 | 6.15 | 5.59 | 7.66 | < 4.30 | 4.89 | – | – |
| O=C(NO)C(F)(F)C(F)(F)C(F)(F)C(F)(F)C(F)(F)C(F)(F)C(=O)Nc1ccc2cc3ccccc3cc2c1 | 4.62 | < 4.30 | 5.70 | < 4.30 | < 4.30 | – | – |
| O=C(NO)C(F)(F)C(F)(F)C(F)(F)C(F)(F)C(F)(F)C(F)(F)C(=O)Nc1cccc2ccccc12 | 5.15 | 4.68 | 6.46 | < 4.30 | < 4.30 | – | – |
| N#Cc1ccc(NC(=O)C(F)(F)C(F)(F)C(F)(F)C(F)(F)C(F)(F)C(F)(F)C(=O)NO)cc1 | 5.55 | 5.15 | 6.49 | < 4.30 | < 4.30 | – | – |
| CCc1cccc(NC(=O)C(F)(F)C(F)(F)C(F)(F)C(F)(F)C(F)(F)C(F)(F)C(=O)NO)c1 | 5.68 | 5.17 | 6.62 | < 4.30 | < 4.30 | – | – |
| O=C(NO)C(F)(F)C(F)(F)C(F)(F)C(F)(F)C(F)(F)C(F)(F)C(=O)Nc1cccc2cc3ccccc3cc12 | 5.05 | 4.96 | 5.96 | < 4.30 | < 4.30 | – | – |
| O=C(NO)C(F)(F)C(F)(F)C(F)(F)C(F)(F)C(F)(F)C(F)(F)C(=O)Nc1ccccc1-c1ccccc1 | 4.92 | 4.77 | 5.96 | < 4.30 | < 4.30 | – | – |
| Cc1ccc(NC(=O)C(F)(F)C(F)(F)C(F)(F)C(F)(F)C(F)(F)C(F)(F)C(=O)NO)cc1 | 5.64 | 5.21 | 6.72 | < 4.30 | < 4.30 | – | – |
| O=C(Nc1ccccc1)C(F)(F)C(F)(F)C(F)(F)C(F)(F)C(F)(F)C(F)(F)C(=O)Nc1ccccc1 | < 4.30 | < 4.30 | 5.00 | < 4.30 | < 4.30 | – | – |
| O=C(NO)C(F)(F)C(F)(F)C(F)(F)C(F)(F)C(F)(F)C(F)(F)C(=O)Nc1ccc(Cl)cc1 | 5.68 | 5.24 | 6.77 | < 4.30 | < 4.30 | 7.07 | 7.07 |
| CC(=O)Nc1ccc(NC(=O)C(F)(F)C(F)(F)C(F)(F)C(F)(F)C(F)(F)C(F)(F)C(=O)NO)cc1 | 5.44 | 5.12 | 6.49 | < 4.30 | < 4.30 | – | – |
| O=C(NO)C(F)(F)C(F)(F)C(F)(F)C(F)(F)C(F)(F)C(F)(F)C(=O)Nc1nc(-c2ccccc2)cs1 | 5.07 | < 4.30 | 4.92 | < 4.30 | < 4.30 | – | – |
| O=C(NO)C(F)(F)C(F)(F)C(F)(F)C(F)(F)C(F)(F)C(F)(F)C(=O)Nc1cc2ccccc2c2ccccc12 | 5.22 | 4.96 | 6.60 | < 4.30 | < 4.30 | – | – |
| O=C(NO)C(F)(F)C(F)(F)C(F)(F)C(F)(F)C(F)(F)C(F)(F)C(=O)Nc1cccc(-c2cn(-c3ccccc3)nn2)c1 | < 4.30 | < 4.30 | 5.59 | < 4.30 | < 4.30 | – | – |
| O=C(NO)C(F)(F)C(F)(F)C(F)(F)C(F)(F)C(F)(F)C(F)(F)C(=O)Nc1ccc2ccccc2c1 | 5.92 | 5.42 | 6.28 | < 4.30 | < 4.30 | – | – |
| O=C(NO)C(F)(F)C(F)(F)C(F)(F)C(F)(F)C(F)(F)C(F)(F)C(=O)Nc1ccc2ccc3cccc4ccc1c2c34 | 5.39 | 4.80 | 6.64 | < 4.30 | < 4.30 | – | – |
| O=C(NO)C(F)(F)C(F)(F)C(F)(F)C(F)(F)C(F)(F)C(F)(F)C(=O)Nc1ccc(I)cc1 | 5.96 | 5.39 | 7.34 | < 4.30 | < 4.30 | – | – |
| O=C(NO)C(F)(F)C(F)(F)C(F)(F)C(F)(F)C(F)(F)C(F)(F)C(=O)Nc1cccc(-c2ccccc2)c1 | 5.82 | 5.36 | 7.00 | < 4.30 | < 4.30 | – | – |
| O=C(NO)C(F)(F)C(F)(F)C(F)(F)C(F)(F)C(F)(F)C(F)(F)C(=O)Nc1ccc(-c2cnnn2-c2ccccc2)cc1 | 4.66 | 4.82 | 5.51 | < 4.30 | < 4.30 | – | – |

From ChEMBL document CHEMBL4004881, “Perfluorinated hydroxamic acids are potent and selective inhibitors of HDAC-like enzymes from Pseudomonas aeruginosa” (Bioorg Med Chem Lett, 2017)
